Laboratory results taken from ChEMBL document CHEMBL1145336, “1-aryl-3-(4-pyridine-2-ylpiperazin-1-yl)propan-1-one oximes as potent dopamine D4 receptor agonists for the treatment of erectile dysfunction” (J Med Chem, 2006).

Columns and labels:
D(2) dopamine receptor [1] = target: T1, D(2) dopamine receptor (Homo sapiens, UniProt P14416); assay: Antagonist activity at human recombinant D2 receptor expressed in HEK293 cells by FLIPR assay; format: functional, cell-based
D(2) dopamine receptor [2] = target: T1, D(2) dopamine receptor; assay: Displacement of [125I]PIPAT from human recombinant D2L receptor expressed in HEK293 cells
D(4) dopamine receptor [3] = target: T2, D(4) dopamine receptor (Homo sapiens, UniProt P21917); assay: Displacement of [3H]A-369508 from human recombinant D4.4 receptor expressed in HEK293 cell membrane; format: cell membranes
T2 sequence (P21917 whole entry): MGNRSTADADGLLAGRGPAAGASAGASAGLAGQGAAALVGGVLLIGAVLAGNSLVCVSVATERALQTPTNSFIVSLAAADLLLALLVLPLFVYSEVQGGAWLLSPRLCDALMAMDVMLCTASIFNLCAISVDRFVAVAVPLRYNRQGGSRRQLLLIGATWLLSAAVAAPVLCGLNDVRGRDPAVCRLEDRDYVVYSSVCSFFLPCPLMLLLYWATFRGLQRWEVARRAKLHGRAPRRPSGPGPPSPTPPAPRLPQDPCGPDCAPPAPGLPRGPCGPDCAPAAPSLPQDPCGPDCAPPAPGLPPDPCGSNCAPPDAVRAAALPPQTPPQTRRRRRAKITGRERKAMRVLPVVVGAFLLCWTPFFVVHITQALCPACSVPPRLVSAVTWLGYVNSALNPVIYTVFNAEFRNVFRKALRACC
In short: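 Competition binding against the D4-selective agonist radioligand [3H]-A-369508, using membranes from HEK-293 cells engineered to express human D4.4. Mean values (SEM, n ≥ 4).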

D(2) dopamine receptor [4] = target: T1, D(2) dopamine receptor; assay: Agonist activity at human recombinant D2 receptor expressed in HEK293 cells by FLIPR assay; format: functional, cell-based
In short: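 Calcium flux (FLIPR) in HEK-293 cells coexpressing recombinant human D2L with chimeric Gqo5. Efficacy is the maximal response relative to 10 µM dopamine (100%). EC50 is the concentration giving half-maximal stimulation. Values are means (SEM, n ≥ 3).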

D(4) dopamine receptor [5] = target: T2, D(4) dopamine receptor; assay: Activity at human recombinant D4.4 receptor expressed in HEK293 cells by FLIPR assay; format: functional, cell-based

T1 sequence (P14416 whole entry): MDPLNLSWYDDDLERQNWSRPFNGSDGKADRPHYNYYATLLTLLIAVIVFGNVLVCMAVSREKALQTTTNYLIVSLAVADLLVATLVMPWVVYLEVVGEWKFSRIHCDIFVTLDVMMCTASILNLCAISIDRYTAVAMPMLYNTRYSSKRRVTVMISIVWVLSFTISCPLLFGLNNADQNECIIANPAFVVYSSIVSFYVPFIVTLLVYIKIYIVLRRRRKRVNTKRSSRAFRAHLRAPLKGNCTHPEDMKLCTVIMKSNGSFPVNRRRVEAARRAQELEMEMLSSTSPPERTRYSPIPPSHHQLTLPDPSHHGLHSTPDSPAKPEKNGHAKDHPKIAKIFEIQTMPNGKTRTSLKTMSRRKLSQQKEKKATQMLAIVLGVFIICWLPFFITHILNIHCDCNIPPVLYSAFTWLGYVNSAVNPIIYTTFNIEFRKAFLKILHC

| Structure (SMILES) | IC50 (D(2) dopamine receptor [1]) [nM] | Ki (D(2) dopamine receptor [2]) [nM] | Ki (D(4) dopamine receptor [3]) [nM] | EC50 (D(2) dopamine receptor [4]) [nM] | EC50 (D(4) dopamine receptor [5]) [nM] |
| --- | --- | --- | --- | --- | --- |
| CO/N=C(\CCN1CCC(c2ccccn2)CC1)c1ccc(Cl)cc1 | > 10000 | 25.3 | 134 | > 10000 | 195 |
| CO/N=C(\CCN1CCN(c2ccccn2)CC1)c1cccc(Cl)c1 | > 10000 | 98.7 | 13.5 | > 10000 | 88.9 |
| CO/N=C(\CCN1CCN(c2ccccn2)CC1C)c1ccc(Cl)cc1 (stereo not drawn) | > 10000 | 76.5 | 67.1 | > 10000 | 333 |
| CO/N=C(/CCN1CCN(c2ccccn2)CC1)c1ccc(F)cc1 | > 10000 | 221 | 53.3 | > 10000 | 13.6 |
| N#CCO/N=C(\CCN1CCN(c2ccccn2)CC1)c1ccccc1 | > 10000 | 140 | 88 | > 10000 | 33 |
| CO/N=C(/CCN1CCN(c2ccccn2)CC1)c1cccc(C#N)c1 | > 10000 | 125 | 20.1 | > 10000 | 27.5 |
| CO/N=C(/c1ccc(Cl)cc1)C(C)CN1CCN(c2ccccn2)CC1 (stereo not drawn) | > 10000 | 146 | 346 | > 10000 | 459 |
| CO/N=C(/CCN1CCN(c2ccccn2)CC1)c1ccc(Cl)c(C)c1 | > 10000 | 60.9 | 11.6 | > 10000 | 98 |
| CO/N=C(/c1ccc(Cl)cc1)C(O)CN1CCN(c2ccccn2)CC1 (stereo not drawn) | > 10000 | 368 | 150 | > 10000 | 22.6 |
| CO/N=C(/CCN1CCN(c2ccccn2)CC1)c1cccnc1 | > 10000 | 1820 | 130 | > 10000 | 33.3 |
| CO/N=C(/CCN1CCN(c2ccccn2)CC1)c1cccc(F)c1 | > 10000 | 46.6 | 6.4 | > 10000 | 60.2 |
| CO/N=C(/CCN1CCC(c2ccccn2)CC1)c1ccc(Cl)cc1 | > 10000 | 19.4 | 90 | > 10000 | > 10000 |
| COC(CN1CCN(c2ccccn2)CC1)/C(=N\O)c1cccc(C)c1 (stereo not drawn) | > 10000 | – | – | > 10000 | 34.5 |
| CCO/N=C(\CCN1CCN(c2ccc(OC)cc2)CC1)c1ccccc1 | > 10000 | – | – | > 10000 | > 10000 |
| Cc1ccc(O)c(/C(CCN2CCN(c3ccccn3)CC2)=N/O)c1 | > 10000 | – | – | > 10000 | 19.2 |
| CO/N=C(/CCN1CCN(c2ccccn2)CC1)c1ccc(F)c(Cl)c1 | > 10000 | – | – | > 10000 | 95 |
| CO/N=C(/CCN1CCN(c2ccccn2)CC1)c1ccc(Cl)cc1 | > 10000 | – | – | > 10000 | 56.6 |
| CO/N=C(/CCN1CCN(c2ccccn2)CC1)c1ccccc1Cl | > 10000 | – | – | > 10000 | 57.2 |
| N#Cc1cccnc1N1CCN(CC/C(=N/O)c2ccccc2)CC1 | > 10000 | – | – | > 10000 | 20 |
| O/N=C(/CCCN1CCN(c2ccccn2)CC1)c1ccc(F)cc1 | > 10000 | – | – | > 10000 | 59.3 |
| CO/N=C(/CCN1CCN(c2ccccn2)CC1)c1cc(F)cc(F)c1 | > 10000 | 225 | 6.3 | > 10000 | 46.7 |
| CO/N=C(/CCN1CCN(c2ccccn2)CC1)c1ccc(Cl)cc1Cl | > 10000 | – | – | > 10000 | 296 |
| O/N=C(\CCN1CCN(c2nccs2)CC1)c1ccccc1 | > 10000 | – | – | > 10000 | 49.5 |

| Structure (SMILES) | IC50 (D(2) dopamine receptor [1]) [nM] | Ki (D(2) dopamine receptor [2]) [nM] | Ki (D(4) dopamine receptor [3]) [nM] | EC50 (D(2) dopamine receptor [4]) [nM] | EC50 (D(4) dopamine receptor [5]) [nM] |
| --- | --- | --- | --- | --- | --- |
| CCO/N=C(\CCN1CCN(c2ncccn2)CC1)c1ccccc1 | > 10000 | – | – | > 10000 | 615 |
| O/N=C(/CCN1CCN(c2ccccn2)CC1)c1ccccc1 | > 10000 | – | – | > 10000 | 21.7 |
| CCO/N=C1/c2ccccc2CCC1CN1CCN(c2ccccn2)CC1 (stereo not drawn) | > 10000 | – | – | > 10000 | 4760 |
| Cc1cccc(/C(CCN2CCN(c3ccccn3)CC2)=N/O)c1 | > 10000 | – | – | > 10000 | 2.3 |
| CO/N=C(/CCN1CCN(c2ccccn2)CC1)c1cccc(C)c1 | > 10000 | 68 | 32.1 | > 10000 | 61 |
| O/N=C(\CCN1CCN(c2ccccn2)CC1)c1ccc(Cl)cc1 | > 10000 | – | – | > 10000 | 475 |
| O/N=C(\CCN1CCN(c2ccccn2)CC1)c1ccccc1Cl | > 10000 | – | – | > 10000 | 24 |
| CO/N=C(/CCN1CCN(c2ccccn2)CC1)c1ccc(Br)cc1 | > 10000 | – | – | > 10000 | 82 |
| CO/N=C(/c1cccnc1)C(O)CN1CCN(c2ccccn2)CC1 (stereo not drawn) | > 10000 | – | – | > 10000 | 123 |
| CCO/N=C(\CCN1CCN(c2ccccc2)CC1)c1ccccc1 | > 10000 | – | – | > 10000 | 109 |
| O/N=C(/CN1CCN(c2ccccn2)CC1)c1ccc(F)cc1 | > 10000 | – | – | > 10000 | > 10000 |
| C=CCO/N=C(\CCN1CCN(c2ccccn2)CC1)c1ccccc1 | > 10000 | – | – | > 10000 | 350 |
| CO/N=C(/CCN1CCN(c2ccccn2)CC1)c1cc(C)cc(C)c1 | > 10000 | – | – | > 10000 | 74.7 |
| Cc1cc(C)cc(/C(CCN2CCN(c3ccccn3)CC2)=N/O)c1 | > 10000 | – | – | > 10000 | 45.8 |
| O/N=C(/CCN1CCN(c2ccccn2)CC1)c1cc(F)cc(F)c1 | > 10000 | – | – | > 10000 | 17.5 |
| CO/N=C(/CCN1CCN(c2ccccn2)CC1)c1ccc(Cl)c(Cl)c1 | > 10000 | – | – | > 10000 | 341 |
| CO/N=C(/CN1CCN(c2ccccn2)CC1)c1ccc(F)cc1 | > 10000 | – | – | > 10000 | 4290 |
| O/N=C(\CN1CCN(c2ccccn2)CC1)c1ccc(F)cc1 | > 10000 | – | – | > 10000 | 26 |
| O/N=C(\CCN1CCN(c2ccccn2)CC1)c1ccc(F)cc1F | > 10000 | – | – | > 10000 | 8.9 |
| Cc1cccc(/C(=N\O)C(O)CN2CCN(c3ccccn3)CC2)c1 (stereo not drawn) | > 10000 | – | – | > 10000 | 44.8 |
| CO/N=C(\c1ccc(Cl)cc1)C(CN1CCN(c2ccccn2)CC1)OC (stereo not drawn) | > 10000 | – | – | > 10000 | 195 |
| Cc1ccccc1/C(CCN1CCN(c2ccccn2)CC1)=N\O | > 10000 | – | – | > 10000 | 20.3 |
